≈ marks a conversion by molar mass, not a printed value.
Key:
[1] = tested on: Candida albicans; test: Ratio of bifonazole to compound for Candida albicans isolated from human; assay type: functional
[2] = tested on: Pseudomonas aeruginosa; test: Antibacterial activity against Pseudomonas aeruginosa ATCC 27853 incubated for 24 hrs followed by serial sub-cultivation for 24 hrs by microdilution; assay type: functional; conditions: ATCC 27853, 24 h
How it was run: (§1)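 MBC: after the 24 h LB broth microdilution (1.0 × 10⁴ CFU per well, 160 rpm), wells were serially sub-cultured into fresh broth plates and incubated a further 24 h. MBC is the lowest concentration with no visible growth, taken as 99.5% killing of the original inoculum. Duplicate, repeated three times.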

[3] = tested on: Aspergillus flavus; test: Antifungal activity against Aspergillus flavus ATCC 9643 after 72 hrs by serial dilution technique; assay type: functional; conditions: ATCC 9643, 72 h
How it was run: (§2)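 Modified microdilution in 96-well plates. Fungi were kept on malt agar at 4 °C. Spores were washed off in sterile 0.85% saline with 0.1% Tween 80. Compounds were dissolved at 1 mg/ml in 5% DMSO with 0.1% Tween 80 and added to malt broth with inoculum. Plates were shaken at 160 rpm for 72 h at 28 °C. Duplicate, repeated three times.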

[4] = tested on: Aspergillus niger; test: Antifungal activity against Aspergillus niger ATCC 6275 incubated for 72 hrs followed by serial sub-cultivation for 72 hrs by serial dilution technique; assay type: functional; conditions: ATCC 6275, 72 h
How it was run: (§3)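 MFC: material from 72 h malt broth microdilution wells was serially sub-cultured into fresh broth plates and incubated a further 72 h at 28 °C. Fungicidal concentration is taken from growth after sub-culture. Duplicate, repeated three times.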

[5] = tested on: Aspergillus niger; test: Antifungal activity against Aspergillus niger ATCC 6275 after 72 hrs by serial dilution technique; assay type: functional; conditions: ATCC 6275, 72 h; how it was run: as §2
[6] = tested on: Bacillus cereus; test: Antibacterial activity against clinical isolate of Bacillus cereus incubated for 24 hrs followed by serial sub-cultivation for 24 hrs by microdilution; assay type: functional; how it was run: as §1
[7] = tested on: Penicillium ochrochloron; test: Ratio of ketoconazole to compound for Penicillium ochrochloron ATCC 9112; assay type: functional
[8] = tested on: Penicillium ochrochloron; test: Antifungal activity against Penicillium ochrochloron ATCC 9112 after 72 hrs by serial dilution technique; assay type: functional; conditions: ATCC 9112, 72 h; how it was run: as §2
[9] = tested on: Candida albicans; test: Antifungal activity against Candida albicans isolated from human incubated for 72 hrs followed by serial sub-cultivation for 72 hrs by serial dilution technique; assay type: functional; how it was run: as §3
[10] = tested on: Candida albicans; test: Ratio of ketoconazole to compound for Candida albicans isolated from human; assay type: functional
[11] = tested on: Talaromyces funiculosus; test: Antifungal activity against Penicillium funiculosum ATCC 36839 incubated for 72 hrs followed by serial sub-cultivation for 72 hrs by serial dilution technique; assay type: functional; conditions: ATCC 36839, 72 h; how it was run: as §3
[12] = tested on: Aspergillus ochraceus; test: Antifungal activity against Aspergillus ochraceus ATCC 12066 after 72 hrs by serial dilution technique; assay type: functional; conditions: ATCC 12066, 72 h; how it was run: as §2
[13] = tested on: Trichoderma viride; test: Ratio of bifonazole to compound for Trichoderma viride IAM 5061; assay type: functional
[14] = tested on: Bacillus cereus; test: Antibacterial activity against clinical isolate of Bacillus cereus after 24 hrs by microdilution method; assay type: functional
How it was run: (§4)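 Broth microdilution in 96-well plates. Bacterial suspensions were adjusted in sterile saline to 1.0 × 10⁵ CFU/ml, prepared daily and kept at 4 °C. Compound was added to LB broth with 1.0 × 10⁴ CFU per well and shaken at 160 rpm for 24 h at […] (so in the source). MIC is the lowest concentration with no visible growth under a binocular microscope. OD655 was also read. Duplicate, repeated three times.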

[15] = tested on: Escherichia coli; test: Antibacterial activity against Escherichia coli ATCC 35210 incubated for 24 hrs followed by serial sub-cultivation for 24 hrs by microdilution; assay type: functional; conditions: ATCC 35210, 24 h; how it was run: as §1
[16] = tested on: Enterococcus faecalis; test: Antibacterial activity against Enterococcus faecalis isolated from human incubated for 24 hrs followed by serial sub-cultivation for 24 hrs by microdilution; assay type: functional; how it was run: as §1
[17] = tested on: Listeria monocytogenes; test: Antibacterial activity against Listeria monocytogenes NCTC 7973 incubated for 24 hrs followed by serial sub-cultivation for 24 hrs by microdilution; assay type: functional; conditions: NCTC 7973, 24 h; how it was run: as §1
[18] = tested on: Talaromyces funiculosus; test: Ratio of bifonazole to compound for Penicillium funiculosum ATCC 36839; assay type: functional
[19] = tested on: Penicillium ochrochloron; test: Ratio of bifonazole to compound for Penicillium ochrochloron ATCC 9112; assay type: functional
[20] = tested on: Trichoderma viride; test: Antifungal activity against Trichoderma viride IAM 5061 incubated for 72 hrs followed by serial sub-cultivation for 72 hrs by serial dilution technique; assay type: functional; conditions: IAM 5061, 72 h; how it was run: as §3
[21] = tested on: Pseudomonas aeruginosa; test: Antibacterial activity against Pseudomonas aeruginosa ATCC 27853 after 24 hrs by microdilution method; assay type: functional; conditions: ATCC 27853, 24 h; how it was run: as §4
[22] = tested on: Escherichia coli; test: Antibacterial activity against Escherichia coli ATCC 35210 after 24 hrs by microdilution method; assay type: functional; conditions: ATCC 35210, 24 h; how it was run: as §4
[23] = tested on: Aspergillus ochraceus; test: Ratio of ketoconazole to compound for Aspergillus ochraceus ATCC 12066; assay type: functional
[24] = tested on: Talaromyces funiculosus; test: Antifungal activity against Penicillium funiculosum ATCC 36839 after 72 hrs by serial dilution technique; assay type: functional; conditions: ATCC 36839, 72 h; how it was run: as §2
[25] = tested on: Trichoderma viride; test: Antifungal activity against Trichoderma viride IAM 5061 after 72 hrs by serial dilution technique; assay type: functional; conditions: IAM 5061, 72 h; how it was run: as §2
[26] = tested on: Staphylococcus aureus; test: Antibacterial activity against Staphylococcus aureus ATCC 6538 incubated for 24 hrs followed by serial sub-cultivation for 24 hrs by microdilution method; assay type: functional; conditions: ATCC 6538, 24 h; how it was run: as §1
[27] = tested on: Aspergillus ochraceus; test: Ratio of bifonazole to compound for Aspergillus ochraceus ATCC 12066; assay type: functional
[28] = tested on: Aspergillus ochraceus; test: Antifungal activity against Aspergillus ochraceus ATCC 12066 incubated for 72 hrs followed by serial sub-cultivation for 72 hrs by serial dilution technique; assay type: functional; conditions: ATCC 12066, 72 h; how it was run: as §3
[29] = tested on: Listeria monocytogenes; test: Antibacterial activity against Listeria monocytogenes NCTC 7973 after 24 hrs by microdilution method; assay type: functional; conditions: NCTC 7973, 24 h; how it was run: as §4
[30] = tested on: Pseudomonas aeruginosa; test: Ratio of ampicillin MIC to compound MIC for Pseudomonas aeruginosa ATCC 27853; assay type: functional
[31] = tested on: Enterococcus faecalis; test: Antibacterial activity against Enterococcus faecalis isolated from human after 24 hrs by microdilution method; assay type: functional; how it was run: as §4
[32] = tested on: Staphylococcus aureus; test: Antibacterial activity against Staphylococcus aureus ATCC 6538 after 24 hrs by microdilution method; assay type: functional; conditions: ATCC 6538, 24 h; how it was run: as §4
[33] = tested on: Aspergillus fumigatus; test: Antifungal activity against Aspergillus fumigatus isolated from human incubated for 72 hrs followed by serial sub-cultivation for 72 hrs by serial dilution technique; assay type: functional; how it was run: as §3
[34] = tested on: Micrococcus flavus; test: Antibacterial activity against Micrococcus flavus ATCC 10240 after 24 hrs by microdilution method; assay type: functional; conditions: ATCC 10240, 24 h; how it was run: as §4
[35] = tested on: Aspergillus flavus; test: Antifungal activity against Aspergillus flavus ATCC 9643 incubated for 72 hrs followed by serial sub-cultivation for 72 hrs by serial dilution technique; assay type: functional; conditions: ATCC 9643, 72 h; how it was run: as §3
[36] = tested on: Aspergillus fumigatus; test: Ratio of ketoconazole to compound for Aspergillus fumigatus isolated from human; assay type: functional
[37] = tested on: Aspergillus ochraceus; test: Antifungal activity against Aspergillus ochraceus after 72 hrs by serial dilution technique
[38] = tested on: Candida albicans; test: Antifungal activity against Candida albicans isolated from human after 72 hrs by serial dilution technique; assay type: functional; how it was run: as §2
[39] = tested on: Penicillium ochrochloron; test: Antifungal activity against Penicillium ochrochloron ATCC 9112 incubated for 72 hrs followed by serial sub-cultivation for 72 hrs by serial dilution technique; assay type: functional; conditions: ATCC 9112, 72 h; how it was run: as §3
[40] = tested on: Aspergillus niger; test: Ratio of bifonazole to compound for Aspergillus niger ATCC 6275; assay type: functional
[41] = tested on: Micrococcus flavus; test: Antibacterial activity against Micrococcus flavus ATCC 10240 incubated for 24 hrs followed by serial sub-cultivation for 24 hrs by microdilution; assay type: functional; conditions: ATCC 10240, 24 h; how it was run: as §1
[42] = tested on: Salmonella typhimurium; test: Antibacterial activity against Salmonella Typhimurium ATCC 13311 incubated for 24 hrs followed by serial sub-cultivation for 24 hrs by microdilution; assay type: functional, Salmonella enterica subsp. enterica serovar Typhimurium; conditions: Salmonella enterica, ATCC 13311, 24 h; how it was run: as §1
[43] = tested on: Salmonella typhimurium; test: Antibacterial activity against Salmonella Typhimurium ATCC 13311 after 24 hrs by microdilution method; assay type: functional, Salmonella enterica subsp. enterica serovar Typhimurium; conditions: Salmonella enterica, ATCC 13311, 24 h; how it was run: as §4

MIC [3]: 36.2 µM (≈ 10 µg/mL)
MIC [5]: 36.2 µM (≈ 10 µg/mL)
MIC [8]: 36.2 µM (≈ 10 µg/mL)
MIC [12]: 36.2 µM (≈ 10 µg/mL)
MIC [14]: 36.2 µM (≈ 10 µg/mL)
MIC [21]: 72.5 µM (≈ 20 µg/mL)
MIC [22]: 54.3 µM (≈ 15 µg/mL)
MIC [24]: 36.2 µM (≈ 10 µg/mL)
MIC [25]: 72.5 µM (≈ 20 µg/mL)
MIC [29]: 90.6 µM (≈ 25 µg/mL)
MIC [31]: 54.3 µM (≈ 15 µg/mL)
MIC [32]: 72.5 µM (≈ 20 µg/mL)
MIC [34]: 32.6 µM (≈ 9.01 µg/mL)
MIC [37]: 36.2 µM (≈ 10 µg/mL)
MIC [38]: 72.5 µM (≈ 20 µg/mL)
MIC [43]: 54.3 µM (≈ 15 µg/mL)
SMILES: CNc1nc(C)c(C(=O)/C=C/c2ccc(F)cc2)s1
Ratio [1]: 10
MBC [2]: 111 µM (≈ 30.6 µg/mL)
MFC [4]: 72.5 µM (≈ 20 µg/mL)
MBC [6]: 54.3 µM (≈ 15 µg/mL)
Ratio [7]: 10
MFC [9]: 90.6 µM (≈ 25 µg/mL)
Ratio [10]: 10
MFC [11]: 72.5 µM (≈ 20 µg/mL)
Ratio [13]: 10
MBC [15]: 72.5 µM (≈ 20 µg/mL)
MBC [16]: 72.5 µM (≈ 20 µg/mL)
MBC [17]: 90.6 µM (≈ 25 µg/mL)
Ratio [18]: 10
Ratio [19]: 10
MFC [20]: 90.6 µM (≈ 25 µg/mL)
Ratio [23]: 10
MBC [26]: 72.5 µM (≈ 20 µg/mL)
Ratio [27]: 10
MFC [28]: 72.5 µM (≈ 20 µg/mL)
Ratio [30]: 10
MFC [33]: 72.5 µM (≈ 20 µg/mL)
MFC [35]: 90.6 µM (≈ 25 µg/mL)
Ratio [36]: 10
MFC [39]: 72.5 µM (≈ 20 µg/mL)
Ratio [40]: 10
MBC [41]: 72.5 µM (≈ 20 µg/mL)
MBC [42]: 72.5 µM (≈ 20 µg/mL)
